# Shown are actives, neighbours in structure and some others; about 4.9% of the full set was active somewhere.
# STAT3 act: STAT3 signaling activation; U3A cells, IL-6 STAT3-luciferase reporter, luminescence; 100% = signal with IL-6 EC80 alone; activation (% of control), % at 5.6 µM; hit rate 0.91% among 190,000;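 active means activation above the screen-wide mean of compound activation plus 3 SD, cut at about 130% in these data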;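 further: 0% = background luminescence of wells with medium and substrate only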
#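 Material: human U3A cells carrying STAT3-luciferase construct. Measured by: reporter luminescence signal. Timing: compound 1 h, then IL-6 6 h at 37 °C.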
# APP 5'UTR act: activates APP 5'UTR luciferase reporter; SH-SY5Y APP 5'UTR luciferase reporter, luminescence; zero percent = DMSO vehicle wells; activation, % at 2 µM; hit rate 1% among 190,000; AID 1276;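 active means activation above a set limit, based on mean plus 3 SD of controls, cut at about 140% in these data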
# NF-kB expr up: NF-kB expression increase, human neuronal cells; hit rate 1.6% among 190,000; fold change at 12.5 µM; NF-kB reporter expression; stronger effect = higher value; in the data active means fold change above about 3.3
# STAT3 blocker: inhibitors of IL-6 induced STAT3 signaling; U3A cells, IL-6 STAT3-luciferase reporter, luminescence; host cell line lacks STAT1; inhibition, % at 5.5 µM; hit rate 0.89% among 190,000;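 active means inhibition above the mean inhibition across all screened compounds plus 3 SD, cut at about 44% in these data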;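 further: 0% = DMSO only wells and 100% = 100 µM nifuroxazide control wells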
# STAT1 inh: STAT1 signaling inhibition; NIH 3T3 STAT1-luciferase reporter, IFN-gamma, luminescence; inhibition, % at 5.5 µM; hit rate 0.35% among 200,000; AID 920;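 active means inhibition above a set limit, the mean inhibition across all tested compounds plus 3 SD, cut at about 34% in these data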;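 further: 0% = IFN-gamma with DMSO and 100% = IFN-gamma with 300 µM nifuroxazide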
# STAT1 act: activators of IFN-gamma induced STAT1 signaling; activation (% of control), % at 5.5 µM; NIH 3T3 STAT1-luciferase reporter, luminescence; 100% = IFN-gamma alone, no compound; AID 932; hit rate 2.6% among 200,000;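 active means activation above the screen-wide mean activation plus 3 SD, cut at about 130% in these data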;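 further: raw ratio to IFN-gamma control signal so 100% means no change and 0% no light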
# Numbers without * were called inactive.
SMILES,STAT3 act,APP 5'UTR act,NF-kB expr up,STAT3 blocker,STAT1 inh,STAT1 act
CC(=O)N1NC(=Nc2ccccc2)SC1(C)C,82,-20,0.69,23,15,85
Nc1ccc(-c2nc3ccc(N)cc3o2)cc1,100,16,2.4,4,-27,125
O=C(CN1CCCC1)Nc1ccc(Oc2ccc(NC(=O)CN3CCCC3)cc2)cc1,99,2,0.95,6,8,93
COC(=O)c1ccc(COC(=O)c2ccccn2)cc1,103,-3,1.4,0,-36,133*
Nc1ccc(C#Cc2ccccc2)cc1,89,7,1.5,22,-34,130*
Cc1cc(Cl)ccc1OCCCC(=O)NO,83,19,3.9*,24,14,88
CCN(CC1COc2ccccc2O1)C(=S)Nc1ccc(F)cc1 (configuration not stated),91,9,0.95,13,4,97
O=c1[nH]c(N/N=C\c2ccc(F)cc2)nc2ccccc12,83,189*,4.1*,25,-56,150*
COc1ccc(/C(N)=N/OC(=O)CSc2ccccc2)cc1,97,98,5.3*,10,-18,116
CCOC(=O)C1=C(C)N(CC)C(=S)NC1c1ccc(Cl)cc1 (configuration not stated),78,-9,0.77,29,10,91
Cc1ccc(C(=O)OCC(=O)c2c[nH]c3ccccc23)cc1,133*,44,1.8,-34,-29,126
Cc1ccc2oc(C(=O)Nc3nnc(C)s3)c(C)c2c1,77,8,4.7*,27,-44,141*
CCc1cc(C(=O)Nc2ccc(C)cc2Br)cs1,144*,126,5.8*,-48,-45,137*
Cc1nnc(SCC(=O)n2c3c(c4ccccc42)CCCC3)s1,93,9,1,11,3,97
CCCC(=O)NCc1nc2ccccc2n1C,95,-20,1.5,8,1,99
Cc1cccc(OCc2n[nH]c(=S)n2Cc2ccccc2)c1,96,-7,1.1,9,7,93
O=C(Nc1nc2c(s1)CCCC2)c1cccnc1,97,125,4*,7,-40,139*
O=C(Cc1ccc(F)cc1)Nc1cccc(-c2cn3c(n2)SCC3)c1,93,-9,0.69,13,-8,105
CCOC(=O)c1cnc(Nc2nc3ccccc3o2)nc1C,21,104,3.5*,96*,45*,59
O=C(NCCc1ccccc1)C(=O)Nc1ccc2c(c1)OCCO2,103,38,2.1,3,-18,115
COc1ccccc1NC(=O)COc1ccc(CO)cc1Cl,94,66,1.9,10,-35,133*
COc1cccc(C2=NOC(C(=O)Nc3cccnc3Cl)C2)c1 (configuration not stated),95,9,1.6,7,4,97
Cc1cccc(OCCn2c(=O)n(C)c3ccccc32)c1,120,85,3.6*,-20,-47,143*
Cc1c([N+](=O)[O-])nnn1-c1cc(Cl)cc(Cl)c1,100,-12,1.1,2,-5,103
C/C(=N\NC(=O)c1ccc(Cl)cc1)c1ccc(N2CCOCC2)cc1,100,5,1,-2,8,94
SMILES,STAT3 act,APP 5'UTR act,NF-kB expr up,STAT3 blocker,STAT1 inh,STAT1 act
Cc1cc(S(=O)(=O)Nc2c(C(=O)O)[nH]c3ccccc23)ccc1F,135*,-4,1,-34,5,96
COc1cc(CN2CCCC(CO)(Cc3ccccc3C)C2)cc2c1OCO2 (configuration not stated),103,8,1.2,2,19,81
COc1ccc(-c2cc(C(=O)Nc3nc4c(C)cccc4s3)c3ccccc3n2)cc1OC,134*,0,0.91,-42,9,92
Cc1ccc(C(=O)NC(=S)Nc2ccccc2N2CCCC2)cc1[N+](=O)[O-],134*,18,0.73,-44,6,95
CC(CN1C(C)CCCC1C)OC(=O)c1ccc(Cl)cc1Cl (configuration not stated),100,25,1.1,2,-4,103
CN(C)c1ccc(-c2nnn(CC(=O)NCc3ccc4c(c3)OCO4)n2)cc1,100,8,1.4,9,-4,102
C/C(=N\Nc1ccc(C(F)(F)F)cc1[N+](=O)[O-])C1CC1,94,-15,1.2,9,-5,105
